Assay results published in ChEMBL document CHEMBL3286129, “Optimization of peptidomimetic boronates bearing a P3 bicyclic scaffold as proteasome inhibitors” (Eur J Med Chem, 2014).

How the values were obtained:
[1] = Cytotoxicity against human ovarian cancer cells assessed as cell growth at 10 uM relative to control; format: functional; settings: Cancer cell lines, read-out: Activity
How it was run: (§1)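 Single-concentration screen against a panel of human cancer cell lines. Each value is the mean percent growth across the cell lines of that tumour subpanel.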

IGROV-1 = experiment: Growth inhibition of human IGROV1 cells; format: functional
[2] = Cytotoxicity against human colon cancer cells assessed as cell growth at 10 uM relative to control; format: functional; settings: Cancer cell lines, read-out: Activity; how it was run: as §1
SR = experiment: Growth inhibition of human SR cells; format: functional
MDA-MB-435 = experiment: Growth inhibition of human MDA-MB-435 cells; format: functional
[3] = Growth inhibition of human UO31 cells; format: functional; settings: UO-31
SN12C = experiment: Growth inhibition of human SN12C cells; format: functional
SK-MEL-2 = experiment: Growth inhibition of human SK-MEL-2 cells; format: functional
ACHN = experiment: Growth inhibition of human ACHN cells; format: functional
HOP-62 = experiment: Growth inhibition of human HOP62 cells; format: functional
[4] = Growth inhibition of human MOLT4 cells; format: functional
[5] = Growth inhibition of human OVCAR4 cells; format: functional
[6] = Growth inhibition of human SF539 cells; format: functional
[7] = target: T1, Proteasome Macropain subunit MB1 (Homo sapiens) (UniProt P28074); experiment: Inhibition of chymotrypsin-like activity of 20S proteasome in human erythrocytes using Suc-Leu-Leu-Val-Tyr-AMC as substrate at 20 uM by fluorescence assay relative to control
T1 sequence (whole entry): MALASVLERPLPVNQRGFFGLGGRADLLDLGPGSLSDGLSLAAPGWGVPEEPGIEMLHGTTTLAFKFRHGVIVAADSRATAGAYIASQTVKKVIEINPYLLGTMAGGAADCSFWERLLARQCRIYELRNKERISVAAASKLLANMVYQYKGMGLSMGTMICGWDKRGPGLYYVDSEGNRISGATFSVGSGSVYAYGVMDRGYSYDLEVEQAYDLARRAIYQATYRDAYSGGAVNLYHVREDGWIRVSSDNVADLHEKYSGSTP
How it was run: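 Single inhibitor concentration, equivalent DMSO as negative control. AMC fluorescence read at ex 380/em 460 nm; percent inhibition of ChT-L activity.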

[8] = Growth inhibition of human UACC62 cells; format: functional; settings: UACC-62
U-251 = experiment: Growth inhibition of human U251 cells; format: functional
NCI-H226 = experiment: Growth inhibition of human NCI-H226 cells; format: functional
CAKI-1 = experiment: Growth inhibition of human CAKI-1 cells; format: functional
Chymotrypsinogen A = Chymotrypsinogen A (Bos taurus, UniProt P00766); experiment: Inhibition of bovine pancreatic alpha-chymotrypsin using Suc-Leu-Leu-Val-Tyr-AMC as substrate by fluorescence assay
How it was run: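 Enzyme incubated at 20 °C in 50 mM Tris pH 8.0, 100 mM NaCl, 5 mM EDTA, 7.5% DMSO with varied inhibitor concentrations. Substrate hydrolysis followed for 10 min. Ki from progress curves; mean of three determinations.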

SW-620 = experiment: Growth inhibition of human SW620 cells; format: functional
[9] = Growth inhibition of human OVCAR3 cells; format: functional; settings: OVCAR-3
Malme-3M = experiment: Growth inhibition of human MALME-3M cells; format: functional
SK-OV-3 = experiment: Growth inhibition of human SKOV3 cells; format: functional
[10] = Cytotoxicity against human CNSC cells assessed as cell growth at 10 uM relative to control; format: functional; settings: read-out: Activity; how it was run: as §1
TK-10 = experiment: Growth inhibition of human TK10 cells; format: functional
K562 = experiment: Growth inhibition of human K562 cells; format: functional
KM12 = experiment: Growth inhibition of human KM12 cells; format: functional
[11] = Growth inhibition of human NCI-ADR-RES cells; format: functional
[12] = Growth inhibition of human HOP92 cells; format: functional
[13] = Cytotoxicity against human NSCLC cells assessed as cell growth at 10 uM relative to control; format: functional; settings: read-out: Activity; how it was run: as §1
T47D = experiment: Growth inhibition of human T47D cells; format: functional
[14] = Cytotoxicity against human prostate cancer cells assessed as cell growth at 10 uM relative to control; format: functional; settings: Cancer cell lines, read-out: Activity; how it was run: as §1
A498 = experiment: Growth inhibition of human A498 cells; format: functional
[15] = Growth inhibition of human OVCAR5 cells; format: functional; settings: OVCAR-5
[16] = Cytotoxicity against human melanoma cells assessed as cell growth at 10 uM relative to control; format: functional; settings: read-out: Activity; how it was run: as §1
[17] = read-out: LC50 (the source's name)

Compound: CC(C)C[C@H](NC(=O)CCn1ccc2ccccc2c1=O)B(O)O
- growth at 10 µM [1]: 73.1%
- GI50 (IGROV-1): 12.3 µM
- LC50 (IGROV-1): > 100 µM
- TGI (IGROV-1): > 100 µM
- growth at 10 µM [2]: 45.1%
- GI50 (SR): 1700 nM
- TGI (SR): 28.9 µM
- CC50 (SR; [17]): > 100 µM
- GI50 (MDA-MB-435): 1270 nM
- TGI (MDA-MB-435): 2810 nM
- CC50 (MDA-MB-435; [17]): 6.24 µM
- GI50 [3]: 3.92 µM
- LC50 [3]: > 100 µM
- TGI [3]: 35.3 µM
- GI50 (SN12C): 11.2 µM
- TGI (SN12C): 55.4 µM
- CC50 (SN12C; [17]): > 100 µM
- GI50 (SK-MEL-2): 3.58 µM
- LC50 (SK-MEL-2): > 100 µM
- TGI (SK-MEL-2): 32.5 µM
- GI50 (ACHN): 1750 nM
- TGI (ACHN): > 100 µM
- CC50 (ACHN; [17]): > 100 µM
- GI50 (HOP-62): 4.51 µM
- TGI (HOP-62): 22.1 µM
- CC50 (HOP-62; [17]): 96.4 µM
- GI50 ([4]; MOLT-4): 1280 nM
- TGI ([4]; MOLT-4): 5.94 µM
- CC50 ([4]; MOLT-4, read-out: LC50 (the source's name)): > 100 µM
- GI50 ([5]; OVCAR-4): 17 µM
- TGI ([5]; OVCAR-4): > 100 µM
- CC50 ([5]; OVCAR-4, read-out: LC50 (the source's name)): > 100 µM
- GI50 ([6]; SF-539): 1610 nM
- TGI ([6]; SF-539): 5.62 µM
- CC50 ([6]; SF-539, read-out: LC50 (the source's name)): > 100 µM
- inhibition [7]: > 40%
- GI50 [8]: 4.29 µM
- LC50 (concentration killing 50% of cells) [8]: > 100 µM
- TGI [8]: 24.9 µM
- GI50 (U-251): 4.23 µM
- TGI (U-251): > 100 µM
- CC50 (U-251; [17]): > 100 µM
- GI50 (NCI-H226): 1470 nM
- TGI (NCI-H226): 3.24 µM
- CC50 (NCI-H226; [17]): 7.15 µM
- GI50 (CAKI-1): 2930 nM
- TGI (CAKI-1): 27 µM
- CC50 (CAKI-1; [17]): > 100 µM
- Ki (Chymotrypsinogen A): Not Active
- GI50 (SW-620): 3000 nM
- LC50 (SW-620): 93.4 µM
- TGI (SW-620): 12 µM
- GI50 [9]: 1970 nM
- LC50 (concentration killing 50% of cells) [9]: 31.7 µM
- TGI [9]: 5.66 µM
- GI50 (Malme-3M): 2580 nM
- TGI (Malme-3M): 9.89 µM
- CC50 (Malme-3M; [17]): > 100 µM
- GI50 (SK-OV-3): 4.72 µM
- LC50 (SK-OV-3): > 100 µM
- TGI (SK-OV-3): 81.3 µM
- growth at 10 µM [10]: 52%
- GI50 (TK-10): 2930 nM
- LC50 (TK-10): > 100 µM
- TGI (TK-10): 9.8 µM
- GI50 (K562): 4.97 µM
- TGI (K562): > 100 µM
- CC50 (K562; [17]): > 100 µM
- GI50 (KM12): 7.51 µM
- LC50 (KM12): > 100 µM
- TGI (KM12): 29.8 µM
- GI50 [11]: 67.1 µM
- LC50 [11]: > 100 µM
- TGI [11]: > 100 µM
- GI50 ([12]; HOP-92): 10.9 µM
- TGI ([12]; HOP-92): 67.1 µM
- CC50 ([12]; HOP-92, read-out: LC50 (the source's name)): > 100 µM
- growth at 10 µM [13]: 60.3%
- GI50 (T47D): 3.71 µM
- TGI (T47D): 29.3 µM
- CC50 (T47D; [17]): > 100 µM
- growth at 10 µM [14]: 57.8%
- GI50 (A498): 1220 nM
- LC50 (A498): > 100 µM
- TGI (A498): 4.79 µM
- GI50 [15]: 18.8 µM
- LC50 [15]: > 100 µM
- TGI [15]: > 100 µM
- growth at 10 µM [16]: 30.5%
